Test results published in article PMC4755300 (European journal of medicinal chemistry, 2015).

Experiments:
[1] = biological target: human σ1 receptors in MCF7σ1 cells (Homo sapiens, UniProt Q99720); assay: Flow cytometry displacement of fluorescent tracers 5 or 6 in MCF7σ1 cells; format: binding; settings: for effect on fluorescent signal by tracers 5 and 6 (100 nM): MCF7σ1 cells, masking compound at 10 µM; for concentration at which the cellular fluorescence signal reaches a plateau: MCF7 cell lines, 45 and 75 min incubation, flow cytometry
Sequence of human σ1 receptors in MCF7σ1 cells (Q99720 whole entry): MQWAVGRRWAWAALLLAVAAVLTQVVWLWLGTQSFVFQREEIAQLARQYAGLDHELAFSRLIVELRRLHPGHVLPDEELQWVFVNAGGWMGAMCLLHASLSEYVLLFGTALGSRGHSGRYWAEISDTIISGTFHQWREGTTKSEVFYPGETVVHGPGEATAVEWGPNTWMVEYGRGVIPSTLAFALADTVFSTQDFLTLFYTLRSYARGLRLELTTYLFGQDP

MCF7wt cells = assay: Flow cytometry of fluorescent tracers 5 or 6 in MCF7wt cells; format: cell-based, human; settings: masking compound at 10 µM
How it was run: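 Parental MCF7 cells were grown in high-glucose DMEM with 10% FBS and 1% penicillin-streptomycin at 37 °C. […] Cells were washed twice in PBS, detached 10 min at 37 °C, pelleted and resuspended in PBS. Flow cytometry used a 530 nm band pass filter, 50,000 events per analysis.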

[2] = Fluorescence spectroscopy; format: physicochemical; settings: with respect to quinine sulfate
How it was run: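 Excitation and emission spectra were recorded on the free base in EtOH (per table footnote) or in CHCl3. Fluorescence quantum yield was calculated relative to quinine sulfate.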

σ1 receptor = σ1 receptor (Cavia porcellus, UniProt Q60492); assay: σ1 receptor radioligand competition binding; parameters: species or system guinea pig; settings: for σ1 versus σ2 receptor selectivity: ratio of σ2 and σ1 Ki
Sequence of σ1 receptor (Q60492 whole entry): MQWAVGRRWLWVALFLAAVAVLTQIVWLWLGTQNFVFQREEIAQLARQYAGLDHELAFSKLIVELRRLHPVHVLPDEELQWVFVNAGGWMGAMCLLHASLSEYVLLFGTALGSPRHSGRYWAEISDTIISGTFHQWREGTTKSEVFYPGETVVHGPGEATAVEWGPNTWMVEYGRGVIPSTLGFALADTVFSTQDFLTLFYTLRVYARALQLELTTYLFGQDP

σ2 receptor = biological target: T1, σ2 receptor (Rattus norvegicus, UniProt Q5U3Y7); assay: σ2 receptor radioligand competition binding, [3H]-DTG with 1 µM
T1 sequence (Q5U3Y7 1-176): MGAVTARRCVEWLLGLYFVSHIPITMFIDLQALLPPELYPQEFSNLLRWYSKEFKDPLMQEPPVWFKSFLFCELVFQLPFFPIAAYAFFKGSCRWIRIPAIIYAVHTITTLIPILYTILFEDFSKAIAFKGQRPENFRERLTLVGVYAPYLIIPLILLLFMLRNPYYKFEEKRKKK

ARPE19 cells [3] = assay: MTT cell viability assay, paraquat toxicity in ARPE19 cells; format: cell-based, human; settings: 1 mM paraquat, 24 h
ARPE19 cells [4] = assay: Confocal imaging of ARPE19 cells labeled with compound 9; format: cell-based, human; settings: PB190 100 µM pretreatment 40 min
How it was run: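 ARPE19 cells were grown in DMEM with 10% FBS and 1% penicillin-streptomycin under 5% CO2. Treatment and imaging were done in HBSS. Control wells were pretreated with PB190 100 µM for 40 min. Cells then received test compound 0.5 µM for 40 min and were rinsed twice in HBSS. Laser confocal imaging used a 60X oil objective, excitation 408 nm and emission detection 525 nm.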

Compound	effect on fluorescent signal by tracers 5 and 6 (100 nM) [1]	effect on fluorescent signal by tracers 5 or 6 (100 nM) (MCF7wt cells)	QY CHCl3 (fluorescence quantum yield) [2]	QY EtOH (fluorescence quantum yield) [2]	σ1 versus σ2 receptor selectivity (σ1 receptor)	concentration at which the cellular fluorescence signal reaches a plateau [1]	other results
CC(C)=CCN1CC[C@]2(C)c3cc(O)ccc3C[C@H]1[C@H]2C [(+)-Pentazocine, reference compound]	strongly decreased	no change					
CC1CCN(CCCCC2CCCc3cc(OCCCCCCN4C(=O)c5ccc(N(C)C)cc5C4=O)ccc32)CC1 (stereo not drawn) [Compound 5, 5-(Dimethylamino)-2-(6-((5-(4-(4-methylpiperidin-1-yl)butyl)-5,6,7,8-tetrahydronaphthalen-2-yl)oxy)hexyl)isoindoline-1,3-dione]			0.5	0.02	10 fold	100 nM	
CC1CCN(CCCCc2cccc3cc(OCCCCCCN4C(=O)c5ccc(N(C)C)cc5C4=O)ccc23)CC1 [Compound 6, 5-(Dimethylamino)-2-{6-[(5-(4-(4-methylpiperidin-1-yl)butyl)naphthalen-2-yl)oxy]hexyl}isoindole-1,3-dione]			0.4	0.02	10 fold	100 nM	decrease of σ2 affinity in comparison to the lead compound (σ2 receptor; 6 vs PB212): 2.5 fold
CN(C)c1ccc2c(c1)C(=O)N(CCCCCCOc1cccc3c1CCCC3CCC(=O)N1CCN(C3CCCCC3)CC1)C2=O (stereo not drawn) [Compound 9, 2-(6-((5-(3-(4-Cyclohexylpiperazin-1-yl)-3-oxopropyl)-5,6,7,8-tetrahydronaphthalen-1-yl)oxy)hexyl)-5-(dimethylamino) isoindole-1,3-dione]			0.4	0.02	3 fold		Ki (σ2 receptor): 0.0384 ± 0.0109 µM; σ2 receptor affinity higher than that of the lead compound (σ2 receptor; 9 vs 1): 5 fold; Ki (σ1 receptor): 0.0131 ± 0.00502 µM; cytoprotection against paraquat-mediated toxicity (MTT viability) (ARPE19 cells [3]): protects against such toxicity
COc1cc2c(cc1OC)CN(CCCN1CCc3c(OC)cccc3C1=O)CC2 [Compound 10, 2-(3-(6,7-dimethoxy-3,4-dihydroisoquinolin-2(1H)-yl)propyl)-5-methoxy-3,4-dihydroisoquinolin-1(2H)-one, reference compound]	only slightly decreased	no change					
COc1ccc2c(c1)CCCC2CCCCN1CCC(C)CC1 (stereo not drawn) [PB190, 4-methyl-1-[4-(6-methoxy-1,2,3,4-tetrahydronaphthalen-1-yl)butyl]piperidine]							effect on labeling by compound 9 when cells prelabeled (ARPE19 cells [4]): Lower intensity of labeling
